# Source: ChEMBL document CHEMBL2062469, “1-(2-Mercaptobenzenesulfonyl)-3-hydroxyguanidines--novel potent antiproliferatives, synthesis and in vitro biological activity” (2012)
# Experiments:
# Assay type in all cases: functional
# HT-29 = assay: Cytostatic activity against human HT-29 cells
# Summary of the method: (§1)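 NCI-60 human tumor cell line screen run by the US National Cancer Institute under the NIH Developmental Therapeutics Program protocol. A single-dose prescreen at 10 µM came first. Selected compounds then went into the 5-dose assay. Cytostatic activity is reported as GI50 (µM).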
# Hs-578T = assay: Cytostatic activity against human Hs 578T cells; summary of the method: as §1
# UO-31 = assay: Cytostatic activity against human UO31 cells
# Summary of the method: (§2)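 Human tumour cell lines from the NCI-60 panel, tested at the US National Cancer Institute under the NIH Developmental Therapeutics Program protocol. A single-dose prescreen at 10 µM came first. Selected compounds then went to a 5-dose assay, which gave GI50 and TGI values in µM.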
# Malme-3M = assay: Cytostatic activity against human MALME-3M cells; summary of the method: as §1
# UACC-257 = assay: Cytostatic activity against human UACC257 cells; summary of the method: as §2
# SNB-75 = assay: Cytostatic activity against human SNB75 cells; summary of the method: as §2
# NCI-H522 = assay: Cytostatic activity against human NCI-H522 cells; summary of the method: as §1
# NCI-H460 = assay: Cytostatic activity against human NCI-H460 cells; summary of the method: as §1
# U-251 = assay: Cytostatic activity against human U251 cells; summary of the method: as §2
# IGROV-1 = assay: Cytostatic activity against human IGROV1 cells; summary of the method: as §1
# OVCAR-3 = assay: Cytostatic activity against human OVCAR3 cells; summary of the method: as §1
# MDA-MB-231 = assay: Cytostatic activity against human MDA-MB-231/ATCC cells; summary of the method: as §1
# M14 = assay: Cytostatic activity against human M14 cells; summary of the method: as §1
# SF-268 = assay: Cytostatic activity against human SF268 cells; summary of the method: as §1
# UACC-62 = assay: Cytostatic activity against human UACC62 cells; summary of the method: as §2
# MDA-MB-435 = assay: Cytostatic activity against human MDA-MB-435 cells; summary of the method: as §1
GI50 (HT-29),GI50 (NCI-H522),GI50 (NCI-H460),GI50 (U-251),GI50 (OVCAR-3),GI50 (MDA-MB-231),GI50 (MDA-MB-435),Structure (SMILES),GI50 (Hs-578T),GI50 (UO-31),GI50 (Malme-3M),GI50 (UACC-257),GI50 (SNB-75),GI50 (IGROV-1),GI50 (M14),GI50 (SF-268),GI50 (UACC-62)
2.29 µM,1.86 µM,2.34 µM,10.7 µM,1.62 µM,5.13 µM,2.63 µM,N=C(NO)NS(=O)(=O)c1cc(-c2nnc(-c3ccc(Cl)cc3)s2)c(Cl)cc1SCc1ccc2c(c1)OCO2,2.4 µM,3.72 µM,2.24 µM,3.55 µM,1.78 µM,3.47 µM,2.14 µM,2.04 µM,2.14 µM
,,,11.2 µM,,12.6 µM,3.89 µM,N=C(NO)NS(=O)(=O)c1cc(-c2nc(-c3ccc(Cl)cc3)cs2)c(Cl)cc1SCc1ccc2c(c1)OCO2,,,,,,25.1 µM,,6.46 µM,7.76 µM
